Experimental data as given in ChEMBL document CHEMBL6092177, “Applying molecular hybridization to design a new class of pyrazolo[3,4-d]pyrimidines as Src inhibitors active in hepatocellular carcinoma” (Eur J Med Chem, 2024).
Converted amounts (≈) assume the structure as drawn. The source made the active and inactive calls. The rule behind the calls is not given here.

Legend:
[1] = Stability in human plasma measured after 24 hrs by UV-LC/MS analysis; format: ADME, cell-free; details: read-out: Stability
HepG2 [2] = assay: Antiproliferative activity against human HepG2 cells assessed as cell growth inhibition measured at 24 hrs by MTT assay; details: HepG2, 24 h
Huh-7 [3] = assay: Antiproliferative activity against human Huh-7 cells assessed as cell growth inhibition measured at 72 hrs by MTT assay; details: Huh-7, 72 h
HepG2 [4] = assay: Antiproliferative activity against human HepG2 cells assessed as cell growth inhibition measured at 48 hrs by MTT assay; details: HepG2, 48 h
Huh-7 [5] = assay: Antiproliferative activity against human Huh-7 cells assessed as cell growth inhibition measured at 48 hrs by MTT assay; details: Huh-7, 48 h
[6] = Apparent permeability of compound in PBS buffer at pH 7.4 incubated for 4 hrs by LC-UV-MS analysis; format: ADME; details: not told
Outline: (§1)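 PAMPA: DMSO stock diluted 1:1 with 10 mM PBS pH 7.4 as donor, through filter coated with 1% phosphatidylcholine in dodecane. Acceptor DMSO/PBS 1:1; incubated at rt for 4 h with gentle shaking. Both compartments quantified by LC-UV-MS to give Papp and % membrane retention; three independent experiments in triplicate.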

[7] = Permeability of the compound in PBS buffer at pH 7.4 assessed as membrane retention rate by PAMPA method; format: ADME; outline: as §1
[8] = Thermodynamic solubility of compound by LC-MS/MS analysis; format: physicochemical; details: read-out: Therm_solubility
Outline: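 Thermodynamic solubility: solubilized compound quantified in triplicate by LC-MS/MS on a C18 column with water/ACN gradient, both with 0.1% formic acid. Calibration from DMSO standards 0.1–100 µM; LoQ below 0.01 µM.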

HepG2 [9] = assay: Antiproliferative activity against human HepG2 cells assessed as cell growth inhibition measured at 72 hrs by MTT assay; details: HepG2, 72 h
Huh-7 [10] = assay: Antiproliferative activity against human Huh-7 cells assessed as cell growth inhibition measured at 24 hrs by MTT assay; details: Huh-7, 24 h
[11] = Metabolic stability in human liver microsome measured after 1 hr in presence of NADPH by UV/LC-MS analysis; format: ADME; details: liver microsomes, read-out: Stability
Outline: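 Compound incubated with HLM (0.2 mg/mL) and NADPH (in 48 mM MgCl2) in 10 mM PBS pH 7.4 at 37 °C for 60 min with shaking. Stopped with cold ACN, centrifuged, dried under N2 and quantified by UV/LC-MS for % unmetabolized.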

[12] = Stability in human plasma assessed as half life measured up to 24 hrs by UV-LC/MS analysis; format: ADME, cell-free
[13] = Cytotoxicity against human HaCaT cells assessed as reduction in cell proliferation incubated for 24 hrs by MTT assay; format: toxicity, cell-based
[14] = Cytotoxicity against human HEK293 cells assessed as reduction in cell proliferation incubated for 48 hrs by MTT assay; format: toxicity, cell-based
HepG2 [15] = assay: Induction of cell cycle arrest in human HepG2 cells assessed as accumulation of hypodiploid cells at sub G0/G1 phase incubated for 72 hrs by FACScan flow cytometer analysis relative to control; format: functional
Outline: (§2)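 HepG2 treated about 2 µM for 72 h. DNA content measured by FACScan flow cytometry, red fluorescence through a 563–607 nm bandpass (FL2), 10^4 cells/sample. Phase percentages are means ± SD of three independent experiments in triplicate vs control.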

HepG2 [16] = assay: Inhibition of cell migration in human HepG2 cells assessed as wound closure at 0.25 uM measured at 72 hrs by T-sratch assay; details: HepG2, 72 h
HepG2 [17] = assay: Induction of cell cycle arrest in human HepG2 cells assessed as accumulation of cells at G2/M phase incubated for 72 hrs by FACScan flow cytometer analysis relative to control; format: functional; outline: as §2
HepG2 [18] = assay: Antiproliferative activity against human HepG2 cells assessed as cell viability at 0.1 to 1 uM preincubated for 24 hrs followed by 48 hrs drug-free treatment by MTT assay; format: functional; details: dose 0.1-1 µM
Outline: (§3)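 HepG2 exposed to 0.1–100 µM for 24 h (or 48 h), then washed with PBS and kept 48 h (or 24 h) in drug-free DMEM with 10% FBS. Viability by MTT. Means ± SD of three independent experiments in triplicate; ANOVA with Tukey test.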

HepG2 [19] = assay: Induction of cell cycle arrest in human HepG2 cells assessed as decrease in accumulation of G0/G1 phase incubated for 72 hrs by FACScan flow cytometer analysis relative to control; format: functional; parameters: scale not given: the % may be the effect or the level left; outline: as §2
[20] = Cytotoxicity against human HEK293 cells assessed as reduction in cell proliferation incubated for 72 hrs by MTT assay; format: toxicity, cell-based
HepG2 [21] = assay: Antiproliferative activity against human HepG2 cells assessed as inhibition of cell growth at 10 to 100 uM preincubated for 24 hrs followed by 48 hrs drug-free treatment by MTT assay; format: functional, cell-based; details: dose 10-100 µM; outline: as §3
HepG2 [22] = assay: Inhibition of cell colony formation in human HepG2 cells assessed as reduction in clonogenic survival at 1 to 2 uM incubated for 10 days by crystal violet staining based assay; format: functional; details: dose 1-2 µM, time 10 day
Outline: (§4)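 HepG2 at 1000 cells/dish in DMEM with 10% FBS, exposed to 0.25, 0.5, 1 or 2 µM for 10 days. Colonies (>50 cells) fixed with methanol, stained with 0.5% crystal violet and counted. Three independent experiments in triplicate; unpaired t-test vs untreated.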

HepG2 [23] = assay: Inhibition of cell colony formation in human HepG2 cells assessed as reduction in clonogenic survival at 0.5 uM incubated for 10 days by crystal violet staining based assay; format: functional; details: HepG2, 240 h, time 10 day; outline: as §4
HepG2 [24] = assay: Induction of cell cycle arrest in human HepG2 cells assessed as accumulation of cells at S phase incubated for 72 hrs by FACScan flow cytometer analysis relative to control; format: functional; outline: as §2
[25] = Cytotoxicity against human HEK293 cells assessed as reduction in cell proliferation incubated for 24 hrs by MTT assay; format: toxicity, cell-based
[26] = Cytotoxicity against human HaCaT cells assessed as reduction in cell proliferation incubated for 72 hrs by MTT assay; format: toxicity, cell-based
[27] = Cytotoxicity against human HaCaT cells assessed as reduction in cell proliferation incubated for 48 hrs by MTT assay; format: toxicity, cell-based
HepG2 [28] = assay: Antiproliferative activity against human HepG2 cells assessed as inhibition of cell growth at 0.1 to 1 uM incubated for 24 hrs by MTT assay; format: functional, cell-based; details: dose 0.1-1 µM; outline: as §3
[29] = Inhibition of Abl (unknown origin)

SMILES | remaining at 24 h [1] [%] | IC50 (HepG2 [2]) [µM] | IC50 (Huh-7 [3]) [µM] | IC50 (HepG2 [4]) [µM] | IC50 (Huh-7 [5]) [µM] | Papp at 4 h [6] [×10⁻⁶ cm/s] | membrane retention [7] [%] | solubility thermodynamic [8] [µg/mL] | IC50 (HepG2 [9]) [µM] | IC50 (Huh-7 [10]) [µM] | remaining at 1 h [11] [%] | further results
Cn1ncc2c(Nc3ncc(C(=O)Nc4cc(O)ccc4Br)s3)nc(SCCN3CCOCC3)nc21 | 99.5 | 12 | 7.21 | 7.31 | 13.7 | < 0.1 | 0.51 | < 0.01 | 1.55 | 26.5 | > 100 | 
O=C(Nc1ccccc1)c1cnc(Nc2ncnc3c2cnn3CC(Cl)c2ccccc2)s1 (stereo not given) | 88.5 |  | 15.3 | 7.46 | 21.2 | 12 | 8.36 | < 0.01 | 3.7 |  | 99 | 
Cn1ncc2c(Nc3ncc(C(=O)Nc4ccccc4)s3)nc(SCCN3CCOCC3)nc21 | 98.3 |  | 14 |  | 33.5 | 1.61 | 16.49 | < 0.01 | 7.9 | 67.6 | 99.8 | half-life [12]: > 24 h
Cc1ccc(O)cc1NC(=O)c1cnc(Nc2nc(SCCN3CCOCC3)nc3c2cnn3C)s1 | > 100 | 59.6 | 10.3 | 13.9 | 28.8 | < 0.1 | 19 | < 0.01 | 2.47 | 54.7 | > 100 | CC50 at 24 h [13]: 92.8 µM; CC50 at 48 h [14]: 6.9 µM; Activity (HepG2 [15]): 44.1%; wound closure % at 0.25 µM (HepG2 [16]): ~70%; Activity (HepG2 [17]): 38.5%; Activity (HepG2 [18]): 15%; Activity (HepG2 [19]): 10.4%; CC50 at 72 h [20]: 5.23 µM; Activity (HepG2 [21]): inactive; Activity (HepG2 [22]): 24%; inhibition at 0.5 µM (HepG2 [23]): 40%; Activity (HepG2 [24]): 25.2%; CC50 at 24 h [25]: 18.5 µM; CC50 at 72 h [26]: 3.27 µM; CC50 at 48 h [27]: 22.8 µM; Activity (HepG2 [28]): Active
Cc1nc(Nc2ncc(C(=O)Nc3c(C)cccc3Cl)s2)cc(N2CCN(CCO)CC2)n1 [DASATINIB ANHYDROUS] |  | 23.5 | 12.7 | 9.54 | 16.3 |  |  |  | 7.75 | 37.5 |  | CC50 at 24 h [13]: 20.4 µM; CC50 at 48 h [14]: 0.89 µM; CC50 at 72 h [20]: 0.78 µM; IC50 [29]: 0.0006 µM; CC50 at 24 h [25]: 5.4 µM; CC50 at 72 h [26]: 0.22 µM; CC50 at 48 h [27]: 1.35 µM

Second part, led by results:

remaining at 24 h [1] [%] | IC50 (HepG2 [2]) [µM] | IC50 (Huh-7 [3]) [µM] | IC50 (HepG2 [4]) [µM] | IC50 (Huh-7 [5]) [µM] | Papp at 4 h [6] [×10⁻⁶ cm/s] | membrane retention [7] [%] | solubility thermodynamic [8] [µg/mL] | IC50 (HepG2 [9]) [µM] | IC50 (Huh-7 [10]) [µM] | remaining at 1 h [11] [%] | SMILES | further results
 | > 50 |  | > 50 |  | 0.1 | 3.1 | 0.03 (≈ 0.0585 µM) | > 50 |  | 99.4 | Cn1ncc2c(Nc3ncc(C(=O)Nc4cccc(O)c4)s3)nc(SCCN3CCOCC3)nc21 | 
94.5 |  | 26.1 |  | 48.8 | < 0.1 | 7.28 | 0.01 (≈ 0.0234 µM) | 6.52 |  | > 100 | Cn1ncc2c(Nc3ncc(C(=O)Nc4cccc(O)c4)s3)nc(NCCO)nc21 | 
> 100 | 87.1 | 11.1 | 5.06 | 22 | 0.14 | 6.1 | < 0.01 | 3.19 |  | > 100 | O=C(Nc1cccc(O)c1)c1cnc(Nc2ncnc3c2cnn3CC(Cl)c2ccccc2)s1 (stereo not given) | 
